Common to all, as to type: functional
For experiment [1], the system named is Pseudomonas aeruginosa. Briefly: Antibacterial activity was evaluated against Pseudomonas aeruginosa. A digest of the protocol:
(§1)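 MIC against aerobic bacteria, measured at Bayer AG, by standard agar dilution or broth microdilution per NCCLS M7-A5 guidelines. MIC taken as lowest concentration visibly inhibiting growth after in vitro incubation, read when untreated culture growth becomes visible; expressed as log 1/C.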

Experiment [2] deals with Staphylococcus aureus. Briefly: Antibacterial activity was evaluated against Staphylococcus aureus. The method, boiled down: as §1
In experiment [3] the test system is Escherichia coli. Nature of the experiment: Antibacterial activity was evaluated against Escherichia coli. The method, boiled down:
as §1

The subject of experiment [4] is Enterococcus faecalis. Nature of the experiment: Antibacterial activity evaluated against Enterococcus faecalis. A digest of the protocol:
as §1

We go through 38 molecules from ChEMBL document CHEMBL1148326, “Chemometric studies on the bactericidal activity of quinolones via an extended VolSurf approach” (2004).

Molecules are shown by their SMILES.

With `O=C(O)c1cn(C2CC2)c2cc(N3CCN(c4ncccn4)CC3)c(F)cc2c1=O`, the “Log 1/C” value came to 3.5 in experiment [1], 5.01 in experiment [2], 4.41 in experiment [3] and 4.71 in experiment [4].

For the molecule `O=C(O)c1cn(C(CF)CF)c2cc(N3C[C@@H]4CCCN[C@@H]4C3)c(F)cc2c1=O`, the “Log 1/C” value in experiment [1] is on record as 4.11; in experiment [2], 5.01; in experiment [3], 5.61; in experiment [4], 5.01.

For the molecule `C#CCN1CCN(c2c(F)cc3c(=O)c(C(=O)O)cn(C4CC4)c3c2Cl)CC1`, the “Log 1/C” value in experiment [1] is given as 5.01; in experiment [2] it was 6.21; in experiment [3] it was 6.83; in experiment [4], 5.61.

As to `CN1CCN(c2nc3c(cc2Cl)c(=O)c(C(=O)O)cn3C2CC2)CC1`, the “Log 1/C” value in experiment [1] is 4.96; in experiment [2], 4.96; in experiment [3], 6.77; in experiment [4] it was 4.35.

For `CC(C)(C)N1CCN(c2cc3c(cc2F)c(=O)c(C(=O)O)cn3C2CC2)CC1`, the “Log 1/C” value in experiment [1] came to 5.29; in experiment [2], 6.19; in experiment [3] it was 7.1; in experiment [4], 5.89.

Regarding `CN1CCN(c2c(F)cc3c(=O)c(C(=O)O)cn(CF)c3c2F)CC1`, the “Log 1/C” value in experiment [1] worked out at 5.85; in experiment [2] it was 5.85; in experiment [3], 7.07; in experiment [4], 5.55.

Consider `O=C(O)c1cn(C2CC2)c2c(Cl)c(N3C[C@@H]4CCCN[C@@H]4C3)c(F)cc2c1=O`, for which the “Log 1/C” value in experiment [1] turned out to be 6.25; in experiment [2], 7.75; in experiment [3], 8.05; in experiment [4], 7.16.

For the molecule `O=C(O)c1cn(C2CC2)c2c(Cl)c(N3C[C@H]4CCCN[C@H]4C3)c(F)cc2c1=O`, the “Log 1/C” value in experiment [1] turned out to be 5.65; in experiment [2], 6.85; in experiment [3] it was 7.47; in experiment [4] it was 6.85.

As for `O=C(O)c1cn(C2C[C@@H]2F)c2c(Cl)c(N3C[C@H]4CCCN[C@H]4C3)ccc2c1=O` (some centres not stated), the “Log 1/C” value is 5.61 in experiment [1], 6.51 in experiment [2], 7.13 in experiment [3] and 6.51 in experiment [4].

`C[C@H]1COc2c(N3C[C@@H]4CCCN[C@@H]4C3)c(F)cc3c(=O)c(C(=O)O)cn1c23`: the “Log 1/C” value in experiment [1] was 5.59; in experiment [2], 6.19; in experiment [3], 6.8; in experiment [4], 6.19.

Take `N[C@@H]1CN(c2c(F)cc3c(=O)c(C(=O)O)cn([C@@H]4C[C@@H]4F)c3c2Cl)CC12CC2` [SITAFLOXACIN ANHYDROUS]: the “Log 1/C” value in experiment [1] was determined as 6.84; in experiment [2], 7.74; in experiment [3], 8.04; in experiment [4], 7.45.

As for `O=C(O)c1cn(C2CC2)c2cc(N3C(=O)C=CC3=O)c(F)cc2c1=O`, the “Log 1/C” value in experiment [1], in experiment [2], in experiment [3] and in experiment [4] was 3.43 in each case.

For the molecule `O=C(O)c1cn(C2CCOCC2)c2cc(N3CCNCC3)c(F)cc2c1=O`, the “Log 1/C” value in experiment [1] worked out at 3.47; in experiment [2], 4.07; in experiment [3] it was 3.77; in experiment [4], 4.07.

Regarding `O=C(O)c1cn(C2CC2)c2cc(N3CCN(c4ccncc4)CC3)c(F)cc2c1=O`, the “Log 1/C” value in experiment [1] was determined as 3.5; in experiment [2] it was 5.61; in experiment [3] it was 5.91; in experiment [4], 4.71.

As to `C[C@H]1COc2c(N3CCN(C)CC3)c(F)cc3c(=O)c(C(=O)O)cn1c23.C[C@H]1COc2c(N3CCN(C)CC3)c(F)cc3c(=O)c(C(=O)O)cn1c23.O` [LEVOFLOXACIN], the “Log 1/C” value in experiment [1] is on record as 6.2; in experiment [2], 6.5; in experiment [3], 7.41; in experiment [4], 6.2.

On to `C[C@@H]1CN(c2c(F)c(N)c3c(=O)c(C(=O)O)cn(C4CC4)c3c2F)C[C@H](C)N1` [SPARFLOXACIN], for which the “Log 1/C” value in experiment [1] was determined as 5.59; in experiment [2] it was 6.8; in experiment [3], 7.42; in experiment [4] it was 6.2.

Take `O=C(O)c1cn(C2CC2)c2c(F)c(N3C4CCC3CC4)c(F)cc2c1=O`: the “Log 1/C” value in experiment [1] was determined as 4.35; in experiment [2] it was 5.86; in experiment [3], 5.86; in experiment [4], 5.26.

On to `O=C(O)c1cn(C2CC2)c2c(Cl)c(N3CCCCC3)c(F)cc2c1=O`, for which the “Log 1/C” value in experiment [1] is 5.26; in experiment [2], 7.42; in experiment [3], 6.46; in experiment [4], 6.79.

As for `O=C(O)c1cn(C2CC2)c2cc(N3CCN(C(CO)(CO)CO)CC3)c(F)cc2c1=O`, the “Log 1/C” value turned out to be 3.53 in experiment [1], 4.74 in experiment [2], 5.34 in experiment [3] and 4.13 in experiment [4].

With `O=C(O)c1cn2c3c(c(N4CCNCC4)c(F)cc3c1=O)OC=C2COCc1ccccc1`, the “Log 1/C” value is given as 3.55 in experiment [1], 4.15 in experiment [2], 3.55 in experiment [3] and 4.15 in experiment [4].

Regarding `O=C(O)c1cn(C2CC2)c2cc(N3CCNCC3)c(F)cc2c1=O` [CIPROFLOXACIN], the “Log 1/C” value in experiment [1] was found to be 6.77; in experiment [2], 6.16; in experiment [3], 7.66; in experiment [4] it was 6.16.

As for `O=C(O)c1cn(C2CC2)c2cc(N3CCN(C4CC4)CC3)c(F)cc2c1=O`, the “Log 1/C” value in experiment [1] turned out to be 4.67; in experiment [2], 6.17; in experiment [3] it was 7.08; in experiment [4] it was 5.57.

Regarding `O=C(O)c1cn(C2CC2)c2c(F)c(N3C[C@@H]4OCCN[C@@H]4C3)c(F)c(Br)c2c1=O`, the “Log 1/C” value in experiment [1] turned out to be 4.47; in experiment [2], 6.27; in experiment [3], 6.58; in experiment [4], 5.37.

On to `CN1CCC[C@@H]2CN(c3c(F)cc4c(=O)c(C(=O)O)cn(C5CC5)c4c3Cl)C[C@@H]21`, for which the “Log 1/C” value was 5.32 in experiment [1], 6.83 in experiment [2], 7.15 in experiment [3] and 6.23 in experiment [4].

With `CN1CCN(c2c(F)cc3c(=O)c(C(=O)O)cn4c3c2OC(C(C)(C)C)=C4)CC1`, the “Log 1/C” value in experiment [1] came to 3.53; in experiment [2] it was 3.84; in experiment [3], 4.44; in experiment [4], 4.14.

On to `O=C(O)c1c(=O)c2cc(F)c(N3C[C@@H]4CCCN[C@@H]4C3)c3c2n2c(csc12)CS3`, for which the “Log 1/C” value amounted to 5.63 in experiment [1], 6.86 in experiment [2], 7.16 in experiment [3] and 6.54 in experiment [4].

Take `CC(C)(C)n1cc(C(=O)O)c(=O)c2cc(F)c(N3CCNCC3)cc21`: the “Log 1/C” value in experiment [1] was 6.14; in experiment [2], 6.44; in experiment [3], 7.06; in experiment [4] it was 6.44.

Take `CN1CCC[C@H]2CN(c3c(F)cc4c(=O)c(C(=O)O)cn(C5CC5)c4c3Cl)C[C@H]21`: the “Log 1/C” value in experiment [1] was 5.62; in experiment [2], 7.13; in experiment [3] it was 7.45; in experiment [4], 6.84.

Regarding `CO/N=C/Cn1cc(C(=O)O)c(=O)c2cc(F)c(N3C[C@@H]4CCCN(C)[C@@H]4C3)c(F)c21`, the “Log 1/C” value is 4.42 in experiment [1], 5.62 in experiment [2], 5.62 in experiment [3] and 4.42 in experiment [4].

Turning to `O=C(O)c1cn(C2CC2)c2c(F)c(N3C[C@@H]4CCCN[C@@H]4C3)c(F)cc2c1=O`, the “Log 1/C” value in experiment [1] is given as 6.23; in experiment [2], 7.44; in experiment [3] it was 8.02; in experiment [4], 6.84.

On to `O=C(O)c1cn(C2CC2)c2c(F)c(N3C[C@H]4CCCN[C@H]4C3)c(F)cc2c1=O`, for which the “Log 1/C” value in experiment [1] was 5.63; in experiment [2] it was 6.84; in experiment [3] it was 7.45; in experiment [4], 6.53.

Take `O=C(O)c1cn2c3c(c(N4CCN(C5CC5)CC4)c(F)cc3c1=O)OC1=C2CCC1`: the “Log 1/C” value is on record as 3.54 in experiment [1], 4.75 in experiment [2], 4.15 in experiment [3] and 4.75 in experiment [4].

As for `N[C@@]12C=CC=CC1CN(c1c(F)cc3c(=O)c(C(=O)O)cn([C@@H]4C[C@@H]4F)c3c1Cl)C2` (some centres not stated), the “Log 1/C” value was 6.56 in experiment [1], 8.06 in experiment [2], 8.06 in experiment [3] and 7.16 in experiment [4].

Turning to `O=C(O)c1cn(C2CC2)c2cc(N3C[C@H]4CCCN[C@H]4C3)c(F)cc2c1=O`, the “Log 1/C” value in experiment [1] was determined as 5.61; in experiment [2], 6.21; in experiment [3], 6.82; in experiment [4], 5.91.

Regarding `C=CCN1CCN(c2cc3c(cc2F)c(=O)c(C(=O)O)cn3C2CC2)CC1`, the “Log 1/C” value is 5.31 in experiment [1], 6.21 in experiment [2], 6.82 in experiment [3] and 5.61 in experiment [4].

For the molecule `CC1=C(C)n2cc(C(=O)O)c(=O)c3c(F)c(F)c(N4CCN(C5CC5)CC4)c(c32)O1`, the “Log 1/C” value was 3.51 in experiment [1], 4.42 in experiment [2], 4.12 in experiment [3] and 4.12 in experiment [4].

As for `CSc1cc2c(=O)c(C(=O)O)cn(C3CC3)c2c(SC)c1SC`, the “Log 1/C” value in experiment [1] was found to be 3.46; in experiment [2] it was 4.96; in experiment [3] it was 4.36; in experiment [4], 3.76.

`CCn1cc(C(=O)O)c(=O)c2cc(F)c(N3CCNCC3)cc21` [NORFLOXACIN]: the “Log 1/C” value in experiment [1] is reported as 5.85; in experiment [2] it was 5.55; in experiment [3], 6.76; in experiment [4] it was 5.55.
